Vif imaging: HIV Vif inhibition; HEK293T cells, Vif self-association by quenched fluorescence, imaging, 24 h; inhibition, % at 7.49 µM; 340,000 compounds, 0.35% hits; AID 602346; in the data active = inhibition above about 50%, passing the limit was not always enough; inconclusive = no clear call, values can overlap the other calls; inactive = below about 31%
SR-BI HDL uptake: mouse SR-BI HDL lipid transfer inhibition; ldlA[mSR-BI] CHO cells, DiI-HDL uptake fluorescence, 3 h; inhibition, % at 12.5 µM; 320,000 compounds, 0.96% hits;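 active = mean replicate inhibition of at least 70% and a set share of replicates each scoring 70 or more; inconclusive = meets just one of the two criteria; inactive = fails both criteria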;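 note: 0% = median of neutral control wells and 100% = median of positive control wells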
Target sequence (Q61009 whole entry, looked up): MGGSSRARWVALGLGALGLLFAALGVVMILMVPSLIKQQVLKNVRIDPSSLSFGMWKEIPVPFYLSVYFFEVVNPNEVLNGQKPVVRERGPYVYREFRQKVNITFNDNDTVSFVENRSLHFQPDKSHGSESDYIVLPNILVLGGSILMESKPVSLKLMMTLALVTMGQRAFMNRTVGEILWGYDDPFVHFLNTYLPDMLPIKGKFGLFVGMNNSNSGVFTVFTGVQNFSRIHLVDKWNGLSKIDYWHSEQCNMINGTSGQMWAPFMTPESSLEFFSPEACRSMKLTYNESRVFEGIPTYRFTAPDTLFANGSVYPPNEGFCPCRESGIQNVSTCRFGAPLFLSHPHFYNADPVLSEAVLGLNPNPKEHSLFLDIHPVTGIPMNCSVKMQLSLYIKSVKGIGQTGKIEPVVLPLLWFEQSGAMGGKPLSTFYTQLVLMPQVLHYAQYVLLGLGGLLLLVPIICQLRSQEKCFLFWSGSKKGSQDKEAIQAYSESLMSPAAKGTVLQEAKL
SR-BI DiI-HDL act: enhances SR-BI lipid uptake from DiI-HDL. CHO ldlA[mSR-BI] cells, DiI-HDL uptake fluorescence, 3 h; 100 = double the neutral-control signal. activation, % at 12.5 µM. 320,000 compounds, 0.096% hits;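 active = mean replicate activation of at least 60% and every replicate at or above 60%; inconclusive = mean or all-replicate condition met, but not both; inactive = mean below 60% and not all replicates reaching 60%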;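 note: 0% = median plate neutral-control signal and 100% = twice that signal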
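system = CHO ldlA[mSR-BI] cells, LDL receptor-null, SR-BI overexpressing | medium = Ham's F12 with 0.5% BSA, HEPES 25 mM, pH 7.4 | probe or stimulus = DiI-HDL 10 µg/mL | compound dosing = single-point compound dose | incubation = compound exposure 3 h, 37 °C | technique = DiI fluorescence, bottom read | read-out = cell-associated DiI fluorescence as measure of HDL uptake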
Statin myotox sup: suppression of simvastatin myotoxicity; C2C12 myotubes + simvastatin, ATP luminescence, 48 h; scaled: DMSO 0, geranylgeraniol control 100; rescue of ATP level, % at 7.49 µM; 330,000 compounds, 0.78% hits; AID 602340;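 active = mean ATP rescue above about 67%, or every replicate alone reaching that limit, limit read from the data, passing the limit was not always enough; inconclusive = no clear call, values can overlap the other calls; inactive = mean under the limit and some replicate under it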;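 note: myotubes were challenged with 10 µM simvastatin during compound exposure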
Active calls of the source: *; ? = inconclusive; . = no result shown. Compounds with a hit are over-represented: about 1.7% of the library has one in this group of screens.

SMILES	Vif imaging	SR-BI HDL uptake	SR-BI DiI-HDL act	Statin myotox sup
O=C(O)c1nn(-c2ccccc2)nc1-c1nn(-c2ccccc2)nc1C(=O)O	.	-32.2	32.2	136.0*
CCc1ccc2c(c1)C1(NN=C(c3ccc(C)cc3)S1)C(=O)N2 (configuration not stated)	-4.5	69.4	-69.4	.
Cc1noc(C)c1S(=O)(=O)Nc1ccc2c(c1)CC(=O)N([C@H](C)CO)C[C@@H](C)[C@H](CN(C)Cc1ccc(Cl)c(Cl)c1)O2	.	.	.	86.5*
C[C@H](CO)N1C[C@H](C)[C@@H](CN(C)C(=O)CCCN(C)C)OCCCC[C@H](C)Oc2ccc(NC(=O)c3ccccc3)cc2C1=O	.	.	.	19.8
O=C(CN1C(=O)/C(=C/c2ccco2)SC1=S)Nc1ccc(C(=O)O)c(O)c1	9.6	-15.1	15.1	16.6
Cc1ccc(S(=O)(=O)Nc2cccc3c2O[C@@H](CN(C)C)[C@H](C)CN([C@H](C)CO)C3=O)cc1	.	.	.	16.6
N#C/C(=C\c1ccc(F)cc1)c1nc(-c2ccco2)cs1	58.7*	53.2	-53.2	-8.4
CSc1sc(C(=O)O)c(C)c1C(C)=O	56.3*	18.0	-18.0	.
C[C@H](CO)N1C[C@H](C)[C@H](CN(C)Cc2ccccc2)Oc2ncc(C#Cc3cccnc3)cc2C1=O	.	.	.	5.9
Cc1ccc(S(=O)(=O)Nc2ccc3c(c2)CC(=O)N([C@H](C)CO)C[C@H](C)[C@H](CN(C)Cc2ccc(Cl)c(Cl)c2)O3)cc1	.	.	.	5.1
C#CCOC(=O)c1ccccc1C(=O)N(CC)CC	1.8	-20.0	20.0	103.8*
CCCCc1c(O)nc(SCC(=O)NCC2CCCO2)[nH]c1=O (configuration not stated)	10.8	5.4	-5.4	93.6*
CCNc1ccc(C(=O)N/N=C/c2c(C)nn(-c3ccccc3)c2N2CCCC2)cc1[N+](=O)[O-]	14.6	?	-72.1	.
CC1CN(C(=O)N[C@@H](Cc2ccccc2)C(=O)O)CC(C)O1 (some centres not stated)	18.6	-4.5	4.5	85.9*
C[C@@H]1CN([C@H](C)CO)C(=O)c2cc(NC(=O)Cc3cn(C)c4ccccc34)ccc2O[C@H]1CN(C)S(=O)(=O)c1ccc(F)cc1	-5.9	72.7*	-72.7	13.4
CCC(=O)NC(=S)Nc1cccc(NC(=O)CC)c1	7.7	8.5	-8.5	-27.8
C/C(CCc1oc2c(Br)cc(Br)cc2c1-c1ccc(C)o1)=N\O	-1.7	77.8*	-77.8	24.8
COc1ccc(CC(=O)OCC(=O)Nc2ccc(N3CCOCC3)cc2)cc1	80.7*	.	.	-4.2
CCN(CC)c1ccc(C(=S)N2CCN(c3ccccc3)CC2)cc1	7.2	-15.6	15.6	79.8*
CCN(CC)C(=O)c1nc[nH]c1C(=O)O[C@@H](C)c1ccccc1	-1.0	-11.3	11.3	9.0
O=C(COc1ccc(S(=O)(=O)N2CCOCC2)cc1)N1CCc2ccccc2C1	-8.0	4.5	-4.5	.
C/C(=N\Nc1ccc([N+](=O)[O-])cc1)c1ccc2c(c1)OCO2	0.1	52.1	-52.1	.
COc1cc(OC)nc(NC(C)=O)n1	-3.4	-17.4	17.4	-4.3
N#Cc1ccc(-c2ccc3c(c2)[C@H]2[C@H](CCN2C(=O)c2ccc(F)cc2)[C@H](CO)N3)cc1	.	.	.	-0.3
CC(=O)c1cccc(NC(=O)c2cc(S(=O)(=O)N3CCOCC3)cs2)c1	27.0	77.5*	-77.5	-9.7
SMILES	Vif imaging	SR-BI HDL uptake	SR-BI DiI-HDL act	Statin myotox sup
CN(C)/N=C/c1ccc(/C=N/NC(N)=S)o1	-3.2	39.3	-39.3	.
O=C(c1cc(COc2cccc3cccnc23)on1)N1CCC[C@H]1CO	50.7*	.	.	4.7
CCOC(=O)c1oc2cccc(OC(C)=O)c2c1C	.	-15.3	15.3	147.3*
COc1ccc(-c2cc(C(=O)Nc3ccccc3O)c3ccccc3n2)cc1OC	2.4	29.6	-29.6	.
Cc1cc(C)nc(/N=C2\NC(=O)CC(C(=O)O)N2c2ccc(Cl)cc2)n1 (configuration not stated)	2.2	-17.9	17.9	70.4*
CO[C@@H]1CN(C)C(=O)c2cc(NC(=O)C3CCC3)ccc2OC[C@H](C)N(Cc2ccncc2)C[C@H]1C	.	.	.	-6.8
O=C(Nc1cccc(Cl)c1)N1C[C@H]2[C@@H](c3ccccc31)[C@@H](CO)N2C(=O)C1CC1	.	.	.	-6.8
CCCC(=O)NC(=S)Nc1c(C)cc(Br)cc1C	7.2	-7.0	7.0	4.4
CCC(=O)N1[C@H](CO)[C@H](c2ccc(-c3ccc(F)cc3)cc2)[C@H]1CNC(C)=O	.	.	.	-10.7
CCOC(=O)c1cnn(-c2ncnc3sc(C)c(C)c23)c1N	5.1	36.0	-36.0	81.1*
c1ccc(-c2cn3nc(-c4ccccc4)c(-c4ccccc4)nc3n2)cc1	156.7*	31.3	-31.3	-6.9

Screens (PubChem BioAssay)
